# TRPML3 agonist = human mucolipin-3 channel agonism; Q8TDD5; HEK293 TRPML3-YFP, Fluo-8 calcium fluorescence; 100% = the carbachol control signal; activation, % at 3 µM; actives 0.29% (n = 220,000); AID 1448;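 active = activation above its plate's cutoff, the mean activation of the plate's test wells plus 3 SD, cut at about 12% in these data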;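 also: 0% = DMSO only wells and 100% = carbachol wells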
# Target sequence (Q8TDD5 whole entry, looked up): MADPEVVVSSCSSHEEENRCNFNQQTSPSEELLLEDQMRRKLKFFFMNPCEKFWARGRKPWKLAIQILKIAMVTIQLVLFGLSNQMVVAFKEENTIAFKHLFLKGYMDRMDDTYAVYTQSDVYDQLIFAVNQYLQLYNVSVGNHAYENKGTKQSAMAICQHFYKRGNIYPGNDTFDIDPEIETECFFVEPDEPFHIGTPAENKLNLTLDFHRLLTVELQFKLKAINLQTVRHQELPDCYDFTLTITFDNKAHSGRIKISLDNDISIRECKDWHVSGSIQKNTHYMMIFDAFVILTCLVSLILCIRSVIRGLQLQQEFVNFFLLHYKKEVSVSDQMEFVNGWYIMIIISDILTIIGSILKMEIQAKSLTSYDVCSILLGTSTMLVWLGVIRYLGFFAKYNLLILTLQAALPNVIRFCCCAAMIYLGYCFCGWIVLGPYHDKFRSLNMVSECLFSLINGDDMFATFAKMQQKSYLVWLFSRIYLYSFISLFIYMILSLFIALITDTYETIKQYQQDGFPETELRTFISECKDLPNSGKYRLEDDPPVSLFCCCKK
#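 Material: HEK293 cells stably carrying human TRPML3-YFP; compound dosing: single dose, 3 µM final nominal compound, 0.3% DMSO final; incubation: 1-h 37 °C dye load, 5-s basal, 120-s post-compound reads; technique: Fluo-8 intracellular calcium fluorescence, excitation 470-495 nm, emission 515-575 nm; read-out basis: percent activation from peak-to-basal fluorescence ratio, scaled between DMSO and carbachol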
# OX1R antag-1 = OX1R (human) antagonism; O43613; OX1R-expressing cells, FRET antagonist read-out; inhibition, % at 6.6 µM; actives 1.8% (n = 330,000); in the data active = inhibition mostly above about 38%, no sharp cut-off; inactive = mostly below about 40%;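 also: 0% = agonist challenge alone and 100% = reference antagonist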
# CHO parental Ca = counter-screen: ATP calcium response change in parental CHO cells; parental CHO-K1, ATP-induced calcium, Fluo-8 fluorescence; AID 463079; actives 0.63% (n = 330,000); inhibition, % at 5.6 µM;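 active = inhibition above that plate's mean sample inhibition plus 3 SD, cut at about 26% in these data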;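 also: 0% = ATP-challenged DMSO wells and 100% = DMSO wells without ATP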
#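 Material: Parental CHO cells | Reagent: ATP | Compound dosing: Single nominal dose of 5.6 µM per compound | Detection: Intracellular calcium via Fluo-8 no-wash fluorescent dye | Read-out: % inhibition of ATP-induced calcium mobilization | Benchmarks: Low control ATP plus DMSO, high control DMSO only | Replicates: Singlicate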
# OX1R antag-2 = antagonists of human orexin 1 receptor | CHO/OX1R cells, Fluo-8 calcium fluorescence, orexin A | inhibition, % at 5 µM | actives 0.43% (n = 330,000) | O43613;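 active = inhibition above its plate's threshold, mean inhibition of all tested compounds on the plate plus 3 SD, cut at about 37% in these data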;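 also: 0% = orexin A challenge wells and 100% = SB-334867-A antagonist wells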
# zfTRPN1 agonist = zebrafish TRPN1 (NompC) channel agonism | AID 1424 | actives 0.18% (n = 220,000) | activation, % at 3 µM | HEK293 zebrafish TRPN1-YFP, Fluo-8 calcium fluorescence; 100% = response to 87 µM carbachol;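 active = activation above its plate's cutoff, the mean activation of test wells on that plate plus 3 SD, cut at about 19% in these data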;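 also: 0% = DMSO alone and 100% = 87 µM carbachol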
#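 Assay system: Zebrafish TRPN1-YFP in HEK293 cells | Incubation: Dye loading 1 h at 37 °C, then 30 min room temperature | Measured by: Kinetic Fluo-8 fluorescence, ex 470-495, em 515-575 nm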
# * = called active by the depositor; / = not tested or not shown. Compounds with a hit are over-represented: about 2.5% of the library has one in this group of screens.
SMILES,TRPML3 agonist,OX1R antag-1,CHO parental Ca,OX1R antag-2,zfTRPN1 agonist
COc1ccc(-c2cn[nH]c2-c2ccc(OCc3ccccc3)cc2O)cc1,0,8,54*,16,-1
NS(=O)(=O)c1ccc(Nc2ncccc2[N+](=O)[O-])cc1,0,58*,4,1,0
O=C(NNC(=S)NC(=O)c1ccccc1Cl)c1cccc([N+](=O)[O-])c1,/,6,0,11,/
Cc1ccc(NC(=O)Nc2ccc(F)c(Cl)c2)cc1,3,38,69*,8,9
CCC(=O)Nc1ccc(NC(=O)c2ccc3ccccc3c2)cc1,/,15,3,-10,/
Cc1nnsc1C(=O)Nc1ccc(Cl)cc1,0,5,-4,-10,-1
COC(=O)c1ccc(COC(=O)CNC(=O)C2CCCCC2)cc1,/,8,-11,-8,/
Cc1ccc(NC(=O)Cn2sc3nc(C)cc(C)c3c2=O)c(Cl)c1,2,4,46*,25,5
O=C(Nc1ccc(Cl)c(Cl)c1)N1CCCCCC1,/,11,33*,19,/
O=C(CN1CCN(C(=O)CNC(=O)c2ccc(N3CCCC3=O)cc2)CC1)Nc1ccccc1Cl,/,2,-8,-9,/
Cc1c(NC(=O)/C(C#N)=C/c2ccc(-c3cccc(Cl)c3)o2)c(=O)n(-c2ccccc2)n1C,0,75*,-30,6,-4
COc1ccc(-c2nn(-c3ccccc3)cc2CN(C)CCn2ccnc2C)c(F)c1,1,24,-14,-38,1
CCOc1ccc(C(=O)Nc2cc(-c3nc4ccccc4[nH]3)ccc2Cl)cc1[N+](=O)[O-],0,68*,-6,-2,-1
Nc1c(Cl)ncnc1N/N=C/c1ccc2ccccc2n1,0,75*,34,35,1
CC(C)OCCCn1c(=NC(=O)c2ccncc2)c(C#N)cc2c(=O)n3ccccc3nc21,1,52*,-12,-22,1
CN(CCCC(=O)NCCc1ccccc1)S(=O)(=O)c1ccc([N+](=O)[O-])cc1,/,46*,-12,-7,/
CCCCOc1ccc(C2CCC(C(C)=O)C(C)C2)cc1 (centres undefined),1,12,-6,-8,1
Cc1cc(C)cc(NC(=O)c2ccc(CSc3nnnn3C)cc2)c1,0,49*,-9,7,4
CCN(CC(=O)Nc1ccc(OC)cc1)C(=O)c1ccc([N+](=O)[O-])cc1,0,4,-9,-10,1
Cc1nc2cc(-c3ccccc3)nn2c(C)c1CCC(=O)NC(C)c1ccc2c(c1)OCCO2 (centres undefined),0,52*,-20,-5,0
O=C(CSc1ccccc1)Nc1nnc(C2CC2)s1,/,21,30*,-4,/
Cc1ccc2nc(N/N=C/c3ccccc3C#N)nc(-c3ccccc3)c2c1,-1,24,-22,-38,-1
COc1ccccc1C1CCN(c2cc(O)ccc2[N+](=O)[O-])CC1,-1,45,-7,-2,-3
CC(=O)c1ccccc1Oc1nc(CN2CCOCC2)nc2scc(-c3cccs3)c12,0,44*,-23,12,0
Cc1nc2ncnn2c(C)c1CCC(=O)NC(C)c1ccc2c(c1)OCCO2 (centres undefined),1,4,-6,-17,1
SMILES,TRPML3 agonist,OX1R antag-1,CHO parental Ca,OX1R antag-2,zfTRPN1 agonist
O=S(=O)(c1cc(Cl)ccc1Cl)N1CCc2ccccc21,/,20,-11,-34,/
CCOc1ccc(C(=O)Nc2cc(-c3nc4ccccc4[nH]3)ccc2C)cc1[N+](=O)[O-],-1,30,-29,-33,0
N=c1c(C(=O)NC2CCCC2)cc2c(=O)n3ccccc3nc2n1C1CCCCC1,/,24,-4,-6,/
CC(=O)C(=Nc1ccccc1Cl)NNc1ccc(Cl)cc1,0,77*,-3,-17,-2
O=C(N/N=C/c1ccc(-c2ccc([N+](=O)[O-])cc2)o1)[C@H]1C[C@@H]1c1ccccc1,0,15,-11,-7,-1
COC(=O)c1csc(S(=O)(=O)N2CCCCC2)c1OC,1,9,-8,-17,-2
NC(=O)C1CCN(C(=O)C2CC(=O)N(c3ccc4c(c3)OCCO4)C2)CC1 (centres undefined),/,-5,-8,6,/
CCn1c(O)c(N=NC(=O)c2cccs2)c2ccccc21,1,76*,-25,8,-1
COc1cc(/C=N/NC(=O)c2cc3c(ccc4ccccc43)o2)cc(OC)c1O,/,53*,-9,7,/
Cc1cc(C)n2c(SCC(=O)Nc3cc(S(=O)(=O)N(C)C)ccc3C)nnc2n1,/,6,-12,-15,/
O=c1c(-c2nnc(SCc3ccc(Cl)cc3Cl)o2)cccn1Cc1ccccc1,0,52*,43*,49*,1
Cc1onc(-c2ccccc2)c1C(=O)NC(=S)NNC(=O)c1ccccc1O,55*,-6,18,18,81*
O=C1Nc2ccc(S(=O)(=O)N3CCCC3C(=O)O)c3cccc1c23 (centres undefined),0,38*,-9,-10,1
CN(CC(=O)N1CCCCCC1)S(=O)(=O)c1ccccc1,/,11,-6,-4,/
COc1cccc(C(=O)Nc2c(C(N)=O)oc3ccccc23)c1,0,77*,-15,6,2
CCOC(=O)C1CCCN(S(=O)(=O)c2ccc(-c3cc(C)no3)s2)C1 (centres undefined),/,10,-10,-14,/
Cc1ccc(O)c(C(=O)c2cc(C#N)c3nc4ccccc4n3c2)c1,2,14,-6,-18,5
Cc1ccc(S(=O)(=O)Nc2cccc(C(=O)NCCCn3ccnc3)c2)cc1F,/,12,1,-14,/
Cc1csc(NC(=O)c2cc([N+](=O)[O-])cc([N+](=O)[O-])c2)n1,1,64*,3,-22,0
C=CCn1c(Cc2ccccc2)nc2c(cnn2-c2ccccc2)c1=O,/,13,39*,6,/
COc1ccc(-n2c(N)c(C(=O)Nc3c(C)n(C)n(-c4ccccc4)c3=O)c3nc4ccccc4nc32)cc1,-1,1,-24,-24,0
CCOc1ccc(N(C)S(=O)(=O)c2cc(-c3cc(C)no3)ccc2CC)cc1,/,17,64*,43*,/
Cc1cc(C)c2c(=O)n(CC(=O)Nc3ccc(Cl)cc3)sc2n1,5,10,56*,45*,11
COc1ccc(NC(=O)COC(=O)c2c3c(nc4ccccc24)CCCC3)cc1Cl,0,75*,-2,14,0
O=C(O)CSc1c2ccccc2cc2ccccc12,/,54*,-9,7,/
Cc1ccc2c(c1)N(CC(=O)Nc1ccccc1F)C(=O)CO2,/,21,-8,-7,/
COc1nc(NCCc2ccc(OC)c(OC)c2)nc(Nc2ccccc2)n1,/,23,-19,-26,/
CCCc1nnc2n1N=C(c1ccc([N+](=O)[O-])cc1)CS2,0,45*,10,-21,0
CCOc1c(Cl)cc(C(=O)Nc2ccccc2C(=O)O)cc1Cl,2,63*,-3,-6,8

# From PubChem BioAssay
